Active and inactive are the calls of the source. The calls are words filed in the database; no cut-off is given here.
Tests used:
Rattus norvegicus [1] = assay: Antifertility activity in rat at 5 mg/day administered for 7 days; type: functional, organism-based
Procedure, shortened: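 Rat antifertility test: 5 mg/rat/day given for 7 days to two female rats.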

Rattus norvegicus [2] = organism: Rattus norvegicus; assay: CNS activity in rat assessed as gross behaviour; type: ADME, organism-based; settings: in vivo

COc1cccc(N2CCC(=O)N2CCCC(=O)c2ccc(F)cc2)c1 was tested, and the Activity (Rattus norvegicus [1]) was “inactive” and the Activity (Rattus norvegicus [2]) was “Non-toxic”.

In the case of O=C1CCN(c2cccc(C(F)(F)F)c2)N1, the Activity (Rattus norvegicus [1]) is reported as “inactive” and the Activity (Rattus norvegicus [2]) is reported as “Non-toxic”.

For COc1cccc(N2CCC(=O)N2)c1, the Activity (Rattus norvegicus [1]) was “inactive” and the Activity (Rattus norvegicus [2]) was “Non-toxic”.

For CCOC(=O)CCCCCOC1=NN(c2cccc(OC)c2)CC1, the Activity (Rattus norvegicus [1]) was “inactive” and the Activity (Rattus norvegicus [2]) was “Non-toxic”.

O=C1CCN(c2cccc(Cl)c2)N1 was tested, and the Activity (Rattus norvegicus [1]) was “inactive” and the Activity (Rattus norvegicus [2]) was “Non-toxic”.

CCOC(=O)COC1=NN(c2cccc(Cl)c2)CC1 was tested, and the Activity (Rattus norvegicus [1]) was “inactive” and the Activity (Rattus norvegicus [2]) was “Non-toxic”.

CCCCOc1cccc(N2CCC(=O)N2)c1 was tested, and the Activity (Rattus norvegicus [1]) was “inactive” and the Activity (Rattus norvegicus [2]) was “Non-toxic”.

With COc1cccc(N2CCC(=O)N2CCCC(O)c2ccc(F)cc2)c1 (stereo not drawn) the Activity (Rattus norvegicus [1]) was “inactive” and the Activity (Rattus norvegicus [2]) was “Non-toxic”.

For CCOC(=O)COC1=NN(c2cccc(C(F)(F)F)c2)CC1, the Activity (Rattus norvegicus [1]) was “inactive” and the Activity (Rattus norvegicus [2]) was “Non-toxic”.

— ChEMBL document CHEMBL3271975, “Synthesis and biological activity of a series of 1-aryl-3-pyrazolidinones” (J Med Chem, 1976)
